Results from PMC3263943 (Bioscience Reports, 2011).

What was measured:
[1] = biological target: human calmodulin (human) (UniProt P0DP23); test: native gel or EMSA
[2] = biological target: human CaM (calmodulin) (Homo sapiens, UniProt P0DP23); test: Native gel titration of CaM with peptide; format: binding; settings: presence of calcium ions; from Kd,app by native gel densitometry
In short: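 Bacterially expressed CaM (E. coli Rosetta (DE3), calcium-dependent phenyl-Sepharose purification) held at 35 μM, calcium present, with synthetic IQ-motif peptide at 18–350 μM; incubated 1 h at 22°C. Native 15% polyacrylamide gel in Tris/glycine pH 8.8, Coomassie-stained. Fraction bound = complex band/(complex + free CaM), background-corrected densitometry. Means of three independent experiments fitted to hyperbolic binding equation; Kd,app ± S.E.M. from fit.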

| Kd [1] | Ranking of affinity for CaM [2] | Substance |
| --- | --- | --- |
| 65 µM |  | 3IQ4, peptide of the fourth IQ-motif of human IQGAP3 |
| 76 µM |  | 3IQ3, peptide of the third IQ-motif of human IQGAP3 |
|  | followed by 3IQ4 | Ac-KNVNSIVKIQAFFRARKAQDDYR-NH2 [3IQ4] |
| 27 µM |  | 3IQ2, peptide of the second IQ-motif of human IQGAP3 |
